Where a name gives a salt, the structure may show the parent alone.

Data set [1] relates to brine shrimp (Artemia salina). In words: Brine shrimp lethality bioassay.
Data set [2] in a line: Cytotoxicity assay on Vero cells. The format is cell-based. The settings on record: African green monkey, virus-uninfected Vero cells, CC50 (50% cytotoxic concentration), 10-point dose–response curves in triplicate. The method in brief: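 Vero cells were grown in DMEM with 10% FBS, 1% penicillin/streptomycin and 2 mM L-glutamine. Virus-uninfected cells were exposed to test compound at ten concentrations. CC50 was calculated from the 10-point dose–response curves, run in triplicate.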

A further data set concerns Zika virus strain MR766. Kind of data set: Anti-ZIKV viral immunofluorescence assay in Vero cells. The format is cell-based, Zika virus (MR766 Africa lineage). The method in brief: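 Vero cells kept in DMEM with 10% FBS, 1% penicillin/streptomycin and 2 mM L-glutamine. They were pretreated with test compound at ten concentrations, then infected with MR766 virus stock grown in C6/36 mosquito cells (5 μL inoculum per well). After 24 h the cells were fixed in 4% paraformaldehyde and read by immunofluorescence. Mycophenolic acid was the positive control. EC50 came from 10-point dose–response curves in triplicate. CC50 was measured in uninfected Vero cells, and SI = CC50/EC50.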

A further data set has as its system ZIKV. As to conditions: read-out: EC50 (anti-ZIKV); in vitro assays; ref Pathak et al. (2020) [49]; cited from earlier work.
The subject of a further data set is ZIKV NS3 protease. The settings on record: read-out: IC50 (viral protease); ref Pathak et al. (2020) [49]; cited from earlier work.
The test system of the next data set is NS2B-NS3 protease. The settings on record: NS2B-NS3 inhibitors; cited from earlier work.

In the case of `CN1[C@@H]2CC[C@H]1C[C@@H](OC(=O)C(CO)c1ccccc1)C2` (stereo partly shown) [Atropine SO4, Atropine sulfate monohydrate], the nauplii mortality entry in data set [1] (after 24 h) is listed as “below 20%”.
Turning to `COc1ccc2cc3[n+](cc2c1OC)CCc1cc2c(cc1-3)OCO2` [Berberine chloride, berberine chloride], the nauplii mortality result in data set [1] (at 125 μg/mL, 24 h) was “all the nauplii were dead”. Further, the “LD50 (median lethal dose)” value in data set [1] (brine shrimp nauplii, 24 h, probit analysis of 6-point dose (16–500 μg/mL)) is 27.0 µg/mL.
On to `COc1c(C)c2c(c(O)c1C/C=C(\C)CCC(=O)O)C(=O)OC2` [MPA, mycophenolic acid], for which the CC50 in data set [2] was more than 1000 µM. Moreover, the “SI: Selectivity index (CC50/EC50)” value in the data set on Zika virus strain MR766 (ZIKV MR766 / Vero cells) is recorded as more than 1063. Also, the EC50 in the data set on Zika virus strain MR766 (Zika virus, Vero, 24 h, read-out: EC50 (median effective concentration)) came out at 0.94 µM.
As to `C=C[C@@H]1C[C@]1(NC(=O)[C@@H]1C[C@@H](Oc2ncc(OC)c3ccc(Cl)cc23)CN1C(=O)[C@@H](NC(=O)OC(C)(C)C)C(C)(C)C)C(=O)NS(=O)(=O)C1CC1` [asunaprevir], the EC50 in the data set on ZIKV is 4.7 µM. Also, in the data set with ZIKV NS3 protease, the IC50 was 6 µM.
With `CC(C)C[C@H]1C(=O)N2CCC[C@H]2[C@]2(O)O[C@](NC(=O)[C@@H]3C=C4c5cccc6[nH]c(Br)c(c56)C[C@H]4N(C)C3)(C(C)C)C(=O)N12` [bromocriptine], the IC50 in the data set with NS2B-NS3 protease was 21.6 µM.
Regarding `CO[C@@H]1[C@@H](OC(N)=O)[C@@H](O)[C@H](Oc2ccc3c(O)c(NC(=O)c4ccc(O)c(CC=C(C)C)c4)c(=O)oc3c2C)OC1(C)C` [novobiocin], the IC50 in the data set with NS2B-NS3 protease was 14.2 µM.
As to `COc1ccc2c(O[C@@H]3C[C@H]4C(=O)N[C@]5(C(=O)NS(=O)(=O)C6CC6)C[C@H]5/C=C\CCCCN(C)C(=O)[C@@H]4C3)cc(-c3nc(C(C)C)cs3)nc2c1C` [simeprevir], the IC50 in the data set with ZIKV NS3 protease was 2.6 µM.
In the case of `Oc1cccc(-c2c3nc(c(-c4cccc(O)c4)c4ccc([nH]4)c(-c4cccc(O)c4)c4nc(c(-c5cccc(O)c5)c5ccc2[nH]5)CC4)C=C3)c1` [temoporfin], in the data set with NS2B-NS3 protease, the IC50 was 1.1 µM.
Regarding erythrosine B, the half-inhibitory concentration (IC50) in the data set with NS2B-NS3 protease was 1.7 µM.

As usually defined, the CC50 is the concentration giving 50% cytotoxicity. Low readings indicate greater toxicity to the cells, high ones lower toxicity to the cells. In general, IC50 refers to the concentration needed to halve the response being measured.

Source of the values: PMC10753549 (ACS Omega, 2023).
